Data: ChEMBL document CHEMBL4049428, “Exploring Derivatives of Quinazoline Alkaloid l-Vasicine as Cap Groups in the Design and Biological Mechanistic Evaluation of Novel Antitumor Histone Deacetylase Inhibitors” (J Med Chem, 2017)

Columns and labels:
[1] = molecular target: Histone deacetylase 1 (Homo sapiens, UniProt Q13547); assay: Inhibition of HDAC 1 in human HeLa nuclear extract using HDAC substrate-3 measured after 60 mins by fluorometric analysis
[2] = molecular target: Histone deacetylase 8 (Homo sapiens, UniProt Q9BY41); assay: Inhibition of HDAC 8 in human HeLa nuclear extract using fluorogenic HDAC class 2A substrate measured after 60 mins by fluorometric analysis
[3] = system: MIA PaCa-2; assay: Cytotoxicity against human MIAPaCa2 cells assessed as growth inhibition at 10 uM after 48 hrs by MTT assay; type: functional; details: MIA PaCa-2, 48 h, read-out: GI
Method in brief: (§1)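 MTT assay, 48 h exposure; adherent lines seeded 12 h and suspension lines 4 h before compound. Media: RPMI-1640/10% FCS (THP-1, HL-60, Colo-205, Caco-2, A549), DMEM/10% FCS (A549, MIAPaCa-2, MCF-7). MTT 4 h, formazan dissolved in DMSO, absorbance 570 nm. Mean ± S.D of three experiments in triplicate; SAHA 5 µM reference.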

[4] = system: A549; assay: Cytotoxicity against human A549 cells assessed as growth inhibition at 10 uM after 48 hrs by MTT assay; type: functional; details: A549, 48 h, read-out: GI; method in brief: as §1
[5] = system: MOLT-4; assay: Cytotoxicity against human MOLT4 cells assessed as growth inhibition after 48 hrs by MTT assay; type: functional, cell-based; details: MOLT-4, 48 h
[6] = system: Caco-2; assay: Cytotoxicity against human Caco2 cells assessed as growth inhibition after 48 hrs by MTT assay; type: functional, cell-based; details: Caco-2, 48 h
[7] = system: PC-3; assay: Cytotoxicity against human PC3 cells assessed as growth inhibition after 48 hrs by MTT assay; type: functional, cell-based; details: PC-3, 48 h
[8] = system: P388; assay: Antitumor activity against mouse P388 cells implanted in CDF1 mouse assessed as increase in median survival time at 50 mg/kg, ip administered for 9 consecutive days; type: functional
Method in brief: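 P388 leukemia cells were harvested from 6–7-day-old ascites grown in the peritoneum of female DBA/2 mice. Female CDF1 mice (18–23 g) received 5×10^5 cells i.p. on day 0. Next day they were randomized into groups of 7 and dosed i.p. daily for 9 consecutive days; controls got 0.2 ml normal saline. Mortality was followed to day 18, with median survival time and %T/C calculated.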

[9] = system: HL-60; assay: Induction of mitochondrial membrane potential loss in human HL60 cells at 0.125 uM measured after 48 hrs by Rh123 dye-based flow cytometric analysis (reference value: 5.6%); type: functional
Method in brief: (§2)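 Cells seeded in 6-well plates 2-4 h, then 48 h with compound; Rh-123 1 µM added for the final half hour; cells centrifuged, washed twice in PBS, resuspended in PBS, and Ψm loss quantified by flow cytometry as percentage of cells.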

[10] = system: MOLT-4; assay: Induction of mitochondrial membrane potential loss in human MOLT4 cells at 0.125 uM measured after 48 hrs by Rh123 dye-based flow cytometric analysis (reference value: 9.6%); type: functional; method in brief: as §2
[11] = system: HL-60; assay: Induction of reactive oxygen species in human HL60 cells at 0.125 uM measured after 48 hrs by H2DCFDA dye-based flow cytometric analysis (reference value: 0.4%); type: functional

Chain of Histone deacetylase 8 (Q9BY41 whole entry): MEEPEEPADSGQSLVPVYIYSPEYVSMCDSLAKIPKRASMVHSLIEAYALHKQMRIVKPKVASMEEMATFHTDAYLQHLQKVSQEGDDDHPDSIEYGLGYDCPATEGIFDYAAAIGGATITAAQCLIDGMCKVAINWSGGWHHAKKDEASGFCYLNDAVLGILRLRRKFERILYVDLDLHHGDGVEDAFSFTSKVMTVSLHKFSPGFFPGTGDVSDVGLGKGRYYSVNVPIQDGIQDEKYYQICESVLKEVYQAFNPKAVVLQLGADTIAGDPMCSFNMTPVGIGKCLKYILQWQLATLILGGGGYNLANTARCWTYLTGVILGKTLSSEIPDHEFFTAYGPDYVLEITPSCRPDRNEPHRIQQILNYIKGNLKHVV
Chain of Histone deacetylase 1 (Q13547 whole entry): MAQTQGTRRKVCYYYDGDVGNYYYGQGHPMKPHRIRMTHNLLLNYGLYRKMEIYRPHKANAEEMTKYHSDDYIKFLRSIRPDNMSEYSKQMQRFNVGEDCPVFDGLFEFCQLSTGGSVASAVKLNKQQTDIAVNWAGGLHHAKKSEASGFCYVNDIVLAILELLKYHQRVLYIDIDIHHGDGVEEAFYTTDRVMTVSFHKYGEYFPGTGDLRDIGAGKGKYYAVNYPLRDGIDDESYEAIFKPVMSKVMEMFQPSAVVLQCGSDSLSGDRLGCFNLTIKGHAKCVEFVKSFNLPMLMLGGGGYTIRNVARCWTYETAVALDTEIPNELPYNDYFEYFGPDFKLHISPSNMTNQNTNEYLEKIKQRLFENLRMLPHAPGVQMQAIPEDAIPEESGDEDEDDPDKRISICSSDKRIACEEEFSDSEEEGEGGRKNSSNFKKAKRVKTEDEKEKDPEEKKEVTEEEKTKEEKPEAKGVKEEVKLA

For `O=C(CCCCCCC(=O)Nc1ccccc1CN1CC[C@H](O)C1)NO`, the IC50 [1] was 415 nM, the IC50 [2] was 211 nM and the inhibition of growth at 10 µM [3] was 93%. The inhibition of growth at 10 µM [4] was 84%, the IC50 [5] was 810 nM and the IC50 [6] was 6 µM. For the same molecule, the IC50 [7] was 19 µM, the T/C [8] was 92.47% and the Activity [9] was 7.5%. The Activity [10] was 2.4% and the Activity [11] was 1%.
